Assay results: ChEMBL document CHEMBL1649536, “First report of plasmid-mediated quinolone resistance determinant qnrS1 in an Escherichia coli strain of animal origin in Italy” (2009)
Converted amounts (≈) assume the structure as drawn.

What was measured:
Assay type in all cases: functional
Escherichia coli [1] = experiment: Antibacterial activity against Escherichia coli 3963 by Etest method
Summary of the method: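 Strain 3963 is an E. coli poultry isolate of phylogenetic group D and multilocus sequence type 398. It was picked from 73 poultry isolates with ciprofloxacin MICs of ≥0.125 μg/ml. Resistance categories were assigned by published interpretive criteria.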

Escherichia coli [2] = experiment: Antibacterial activity against Escherichia coli TOP10 by Etest method
Escherichia coli [3] = experiment: Antibacterial activity against quinolone-resistant Escherichia coli TOP10-3963 transformant harboring qnrS1 gene by Etest method
Summary of the method: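 The transformant was made by extracting plasmid DNA from strain 3963 and transforming competent E. coli TOP10. Transformants were selected on LB agar containing 0.06 μg/ml ciprofloxacin and carried both qnrS1 and blaTEM-1.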

| SMILES | MIC (Escherichia coli [1]) [µg/mL] | MIC (Escherichia coli [2]) [µg/mL] | MIC (Escherichia coli [3]) [µg/mL] |
| --- | --- | --- | --- |
| CO/N=C(\C(=O)N[C@@H]1C(=O)N2C(C(=O)O)=C(CSc3nc(=O)c(O)nn3C)CS[C@H]12)c1csc(N)n1 [CEFTRIAXONE] | 0.032 (≈ 0.0577 µM) | 0.064 (≈ 0.115 µM) | 0.094 (≈ 0.169 µM) |
| CO/N=C(\C(=O)N[C@@H]1C(=O)N2C(C(=O)O)=C(COC(C)=O)CS[C@H]12)c1csc(N)n1 [CEFOTAXIME] | 0.047 (≈ 0.103 µM) | 0.064 (≈ 0.141 µM) | 0.064 (≈ 0.141 µM) |
| CCN1CCN(c2cc3c(cc2F)c(=O)c(C(=O)O)cn3C2CC2)CC1 [ENROFLOXACIN] | 2 (≈ 5.56 µM) | 0.08 (≈ 0.223 µM) | 0.5 (≈ 1.39 µM) |
| CC1(C)S[C@@H]2[C@H](NC(=O)[C@H](N)c3ccccc3)C(=O)N2[C@H]1C(=O)O [AMPICILLIN] | ≥ 256 | 6 (≈ 17.2 µM) | ≥ 256 |
| C[C@H]1COc2c(N3CCN(C)CC3)c(F)cc3c(=O)c(C(=O)O)cn1c23.C[C@H]1COc2c(N3CCN(C)CC3)c(F)cc3c(=O)c(C(=O)O)cn1c23.O [LEVOFLOXACIN] |  | 0.006 | 0.25 |
| O=C(O)c1cn(C2CC2)c2cc(N3CCNCC3)c(F)cc2c1=O [CIPROFLOXACIN] | 0.38 (≈ 1.15 µM) |  |  |
| CCn1cc(C(=O)O)c(=O)c2ccc(C)nc21 [NALIDIXIC ACID] | 16 (≈ 68.9 µM) | 2 (≈ 8.61 µM) | 6 (≈ 25.8 µM) |
